Key:
HT-1080 = assay: Antiproliferative activity against human HT1080 cells by MTT assay; type: functional; details: read-out: ED50 (the source's name)
Outline: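 Human HT-1080 fibrosarcoma cells grown in Eagle's MEM with 10% fetal calf serum, 0.1% NaHCO3 and 2 mM glutamine. Viability with and without test agent read by MTT assay; 5-fluorouracil as positive control. ED50 calculated from the mean of six determinations.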

[1] = Antiproliferative activity against mouse Colon 26-L5 cells by MTT assay; type: functional; details: read-out: ED50 (the source's name)
Outline: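 Murine colon 26-L5 carcinoma cells grown in RPMI-1640 with 10% fetal calf serum, 0.1% NaHCO3 and 2 mM glutamine. Cell viability in presence and absence of agent measured by MTT; 5-fluorouracil served as positive control. ED50 derived from the mean of six determinations.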

O=C(O)/C=C/c1ccc(O)cc1 [COUMARIC ACID]
EC50 (HT-1080): > 100 µM
EC50 [1]: > 100 µM

O=C(/C=C(O)/C=C/c1ccc(O)cc1)CCc1ccc(O)cc1
EC50 (HT-1080): > 100 µM
EC50 [1]: 62.6 µM

O=Cc1ccc(O)cc1 [4-HYDROXYBENZALDEHYDE]
EC50 (HT-1080): > 100 µM
EC50 [1]: > 100 µM

O=c1[nH]cc(F)c(=O)[nH]1 [FLUOROURACIL]
EC50 (HT-1080): 8 µM
EC50 [1]: 0.5 µM

COc1cc(O)cc2c1C(=O)C[C@@H](c1ccc(O)cc1)O2
EC50 (HT-1080): > 100 µM
EC50 [1]: > 100 µM

COc1cc(O)cc(OC)c1C(=O)/C=C/c1ccc(O)cc1
EC50 (HT-1080): 50.5 µM
EC50 [1]: 28.7 µM

COc1cc(/C=C/c2ccccc2)oc(=O)c1 [DESMETHOXYYANGONIN]
EC50 (HT-1080): > 100 µM
EC50 [1]: > 100 µM

CO[C@@H](/C=C/c1ccccc1)C[C@@H](O)CCc1ccc(O)cc1
EC50 (HT-1080): > 100 µM
EC50 [1]: > 100 µM

CC[C@H](CC[C@@H](C)[C@H]1CC[C@H]2[C@@H]3CC=C4C[C@@H](O[C@@H]5O[C@H](CO)[C@@H](O)[C@H](O)[C@H]5O)CC[C@]4(C)[C@H]3CC[C@]12C)C(C)C [SITOGLUSIDE]
EC50 (HT-1080): > 100 µM
EC50 [1]: > 100 µM

O=C(/C=C/C=C/c1ccc(O)cc1)CCc1ccc(O)cc1
EC50 (HT-1080): 78.8 µM
EC50 [1]: 57.7 µM

CCO[C@H](/C=C/c1ccccc1)C[C@@H](O)CCc1ccc(O)cc1
EC50 (HT-1080): > 100 µM
EC50 [1]: 94.6 µM

COC(=O)/C=C/c1ccc(O)cc1 [METHYL P-HYDROXYCINNAMATE]
EC50 (HT-1080): > 100 µM
EC50 [1]: 84.2 µM

CCO[C@@H](/C=C/c1ccccc1)C[C@@H](O)CCc1ccc(O)cc1
EC50 (HT-1080): > 100 µM
EC50 [1]: > 100 µM

O=C(/C=C/c1ccc(O)cc1)c1ccc(O)cc1 [4,4'-DIHYDROXYCHALCONE]
EC50 (HT-1080): > 100 µM
EC50 [1]: > 100 µM

COc1cc(O)cc(O)c1C(=O)/C=C/c1ccc(O)cc1 [HELICHRYSETIN]
EC50 (HT-1080): 40.1 µM
EC50 [1]: 64.7 µM

CO[C@H](/C=C/c1ccccc1)C[C@@H](O)CCc1ccc(O)cc1
EC50 (HT-1080): > 100 µM
EC50 [1]: 86.4 µM

Oc1cc(O)cc(O)c1 [PHLOROGLUCINOL]
EC50 (HT-1080): 20.9 µM
EC50 [1]: 26.4 µM

CC(=O)/C=C/c1ccc(O)cc1
EC50 (HT-1080): > 100 µM
EC50 [1]: > 100 µM

Oc1ccc(CC[C@H](O)C[C@@H](O)CCc2ccc(O)cc2)cc1
EC50 (HT-1080): 94.4 µM
EC50 [1]: 12.8 µM

CO[C@@H](CCc1ccc(O)cc1)CC(=O)/C=C/c1ccc(O)cc1
EC50 (HT-1080): 10.1 µM
EC50 [1]: 5.2 µM

COc1cc(/C=C/c2ccc(O)cc2)oc(=O)c1
EC50 (HT-1080): 20.1 µM
EC50 [1]: 20.7 µM
